# Reference: ChEMBL document CHEMBL4334429, “Rational design of novel amphipathic antimicrobial peptides focused on the distribution of cationic amino acid residues” (Medchemcomm, 2019)
# The source made the active and inactive calls. No cut-off for these calls is given here.
# Key:
# Staphylococcus aureus = assay: Antibacterial activity against Staphylococcus aureus after 18 hrs by broth microdilution method; assay type: functional
# Procedure, shortened: (§1)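 Bacteria grown to mid-log phase in LB medium at 37 °C. Peptides 2-fold serially diluted from 200 μM to 1.56 μM and mixed 1:1 with inoculum of 10^6 CFU per mL. Incubation 18 h at 35 °C. MIC is the lowest concentration giving complete growth inhibition by visual inspection […].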
# [1] = system: Staphylococcus epidermidis; assay: Antibacterial activity against Staphylococcus epidermidis after 18 hrs by broth microdilution method; assay type: functional; procedure, shortened: as §1
# Escherichia coli [2] = assay: Antibacterial activity against Escherichia coli NBRC 3972 after 18 hrs by broth microdilution method; assay type: functional; conditions: NBRC 3972, 18 h; procedure, shortened: as §1
# Escherichia coli [3] = assay: Antibacterial activity against Escherichia coli DH5[alpha] after 18 hrs by broth microdilution method; assay type: functional; procedure, shortened: as §1
# Proteus vulgaris = assay: Antibacterial activity against Proteus vulgaris NBRC 3045 after 18 hrs by broth microdilution method; assay type: functional; conditions: NBRC 3045, 18 h; procedure, shortened: as §1
# Pseudomonas aeruginosa = assay: Antibacterial activity against Pseudomonas aeruginosa NBRC 13725 after 18 hrs by broth microdilution method; assay type: functional; conditions: NBRC 13275, 18 h, in the assay text read “NBRC 13275” for “NBRC 13725”; procedure, shortened: as §1
# Erythrocyte = assay: Hemolytic activity in human RBC after 3 hrs; assay type: ADME, cell-based
# Procedure, shortened: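 Human red blood cells from Japanese Red Cross volunteers, washed three times and resuspended in PBS. Mixed 1:1 with diluted peptide and incubated 3 h at 37 °C. After centrifugation, supernatant absorbance read at 535 nm. Triton X-100 and M-lycotoxin served as positive controls.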
# Lipid bilayer = assay: Induction of membrane disruption in PG/CL/PE unilamellar vesicles assessed as increase in carboxyfluorescein leakage at 6.25 uM by fluorescence assay
# Procedure, shortened: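 E. coli-mimic liposomes of PG/CL/PE (2 : 1 : 7, w/w) loaded with 50 mM carboxyfluorescein in 20 mM Tris-HCl, pH 7.4; free dye removed by Sephadex G-50 gel filtration. Peptide added at 6.25 μM and leakage read by fluorescence. Release (%) = (Fobs−F0)/(F100−F0) × 100, with 100% set by Triton X-100.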
# TIG-3 [4] = assay: Cytotoxicity against human TIG3 at 100 uM after 72 hrs by WST-8 assay; assay type: cell-based; conditions: tig-3, 72 h
# Procedure, shortened: (§2)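 Human normal fibroblast TIG-3 cells kept in DMEM with 10% FBS and 100 μg ml–1 kanamycin. Seeded at 5 × 10^3 cells per well, treated 24 h later for 72 h. WST-8 reagent then added for 0.5 h at 37 °C, 5% CO2, and absorbance read at 450 nm. Means ± SD, n = 4.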
# TIG-3 [5] = assay: Cytotoxicity against human TIG3 at 1 to 100 uM after 72 hrs by WST-8 assay; assay type: cell-based; conditions: tig-3, 72 h; procedure, shortened: as §2
MIC (Staphylococcus aureus),MIC [1],MIC (Escherichia coli [2]),MIC (Escherichia coli [3]),MIC (Proteus vulgaris),MIC (Pseudomonas aeruginosa),Activity (Lipid bilayer),Substance,IC50 (Erythrocyte),Activity (TIG-3 [4]),Activity (TIG-3 [5])
100 µM,25 µM,3.12 µM,3.12 µM,> 100 µM,12.5 µM,,H-GIGKFLHSAKKFGKAFVGEIMNS-NH2,> 100 µM,,
,,,,,,,H-IWLTALKFLGKHAAKHLAKQQLSKL-NH2,0.78 µM,,
12.5 µM,6.25 µM,6.25 µM,12.5 µM,> 100 µM,6.25 µM,Active,H-KKKKKKKKKGGGLLALLALLA-NH2,25 µM,Toxic,
100 µM,6.25 µM,12.5 µM,25 µM,> 100 µM,3.12 µM,Active,H-KKKLAKLKLGAKLKLKGKLGA-NH2,100 µM,,Non-Toxic
12.5 µM,1.56 µM,3.12 µM,3.12 µM,> 100 µM,1.56 µM,Active,H-KLLKKAGKLLKKAGKLLKKAG-NH2,> 100 µM,,Non-Toxic
